Measured values from ChEMBL document CHEMBL5724801, “EUbOPEN Chemogenomics Library - Multiplex” (2024).
Values joined by “and” are separate entries in the source; they are usually repeats but may differ in a detail not shown here. Equal entries are not always repeated.

Tested on: Fibroblast
Experiment: Multiplex assay against human fibroblast
Format: toxicity, cell-based
Method in brief: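 Values for tubulin, mitochondrial-mass and membrane-permeability phenotypes are per cents of cells with healthy nuclei. These cells were identified by CellPathfinder machine-learning gating of live cells that had been stained at seeding with Hoechst33342, BioTracker Green Microtubule Cytoskeleton Dye, MitoTracker Red and Annexin V Alexa Fluor 680 and imaged on a CQ1 microscope at 37°C and 5% CO2 after compound addition. The gating first set Hoechst high-intensity objects apart from normal cells, then split normal cells into healthy, pyknosed or fragmented nuclei, and pyknosed cells into mitotic or apoptotic.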

[1] = 12 h, 1 µM, compound concentration 1 uM
[2] = 12 h, 10 µM, compound concentration 10 uM
[3] = 24 h, 1 µM, compound concentration 1 uM
[4] = 24 h, 10 µM, compound concentration 10 uM
[5] = 48 h, 1 µM, compound concentration 1 uM
[6] = 48 h, 10 µM, compound concentration 10 uM

Cc1cc(C(C#N)c2ccc(Cl)cc2)c(Cl)cc1NC(=O)c1cc(I)cc(I)c1O (stereo not drawn) [CLOSANTEL]
Population Fragmented Nuclei (%) [1]: 11% and 4.88% | Population Healthy Nuclei (%) [1]: 69% and 80% | Population Hoechst High Intensity Objects (%) [1]: 0% | Population Membrane Permeable-Phenotype (%) [1]: 3.62% and 2.44% | Population Mitochondria Different-Phenotype (%) [1]: 10.14% and 4.88% | Population Mitotic Cells (%) [1]: 97.5% and 87.1% | Population Normal (%) [1]: 100% | Population Pyknosed Nuclei (%) [1]: 20% and 15.12% | Population Tubulin-Different-Phenotype (%) [1]: 11.59% | Total Cell Count [1]: 200 and 205 | Population Fragmented Nuclei (%) [2]: 14.05% and 6.49% | Population Healthy Nuclei (%) [2]: 60.33% and 78.38% | Population Hoechst High Intensity Objects (%) [2]: 0% | Population Membrane Permeable-Phenotype (%) [2]: 3.42% and 2.76% | Population Mitochondria Different-Phenotype (%) [2]: 8.22% and 6.21% | Population Mitotic Cells (%) [2]: 95.16% and 78.57% | Population Normal (%) [2]: 100% | Population Pyknosed Nuclei (%) [2]: 25.62% and 15.14% | Population Tubulin-Different-Phenotype (%) [2]: 12.33% and 14.48% | Total Cell Count [2]: 242 and 185 | Population Apoptotic (%) [3]: 11.76% and 28.57% | Population Fragmented Nuclei (%) [3]: 7.66% and 4.52% | Population Healthy Nuclei (%) [3]: 77.03% and 88.44% | Population Hoechst High Intensity Objects (%) [3]: 0% | Population Membrane Permeable-Phenotype (%) [3]: 1.17% and 0.57% | Population Mitochondria Different-Phenotype (%) [3]: 7.6% and 4.55% | Population Mitotic Cells (%) [3]: 88.24% and 71.43% | Population Normal (%) [3]: 100% | Population Pyknosed Nuclei (%) [3]: 15.32% and 7.04% | Population Tubulin-Different-Phenotype (%) [3]: 12.28% and 13.07% | Total Cell Count [3]: 222 and 199 | Population Apoptotic (%) [4]: 10.53% and 22.73% | Population Fragmented Nuclei (%) [4]: 9.54% and 3.72% | Population Healthy Nuclei (%) [4]: 74.69% and 84.57% | Population Hoechst High Intensity Objects (%) [4]: 0% | Population Membrane Permeable-Phenotype (%) [4]: 2.22% and 2.52% | Population Mitochondria Different-Phenotype (%) [4]: 3.89% and 5.03% | Population Mitotic Cells (%) [4]: 89.47% and 77.27% | Population Normal (%) [4]: 100% | Population Pyknosed Nuclei (%) [4]: 15.77% and 11.7% | Population Tubulin-Different-Phenotype (%) [4]: 12.78% and 13.84% | Total Cell Count [4]: 241 and 188 | Population Apoptotic (%) [5]: 35.29% and 17.65% | Population Fragmented Nuclei (%) [5]: 10.13% and 6.91% | Population Healthy Nuclei (%) [5]: 82.38% and 85.25% | Population Hoechst High Intensity Objects (%) [5]: 0% | Population Membrane Permeable-Phenotype (%) [5]: 1.07% and 1.62% | Population Mitotic Cells (%) [5]: 64.71% and 82.35% | Population Normal (%) [5]: 100% | Population Pyknosed Nuclei (%) [5]: 7.49% and 7.83% | Population Tubulin-Different-Phenotype (%) [5]: 8.02% and 14.05% | Total Cell Count [5]: 227 and 217 | Population Apoptotic (%) [6]: 33.33% and 66.67% | Population Fragmented Nuclei (%) [6]: 6.69% and 4.66% | Population Healthy Nuclei (%) [6]: 88.85% and 92.23% | Population Hoechst High Intensity Objects (%) [6]: 0% | Population Membrane Permeable-Phenotype (%) [6]: 0.84% and 3.93% | Population Mitochondria Different-Phenotype (%) [6]: 12.13% and 3.93% | Population Mitotic Cells (%) [6]: 66.67% and 33.33% | Population Normal (%) [6]: 100% | Population Pyknosed Nuclei (%) [6]: 4.46% and 3.11% | Population Tubulin-Different-Phenotype (%) [6]: 5.02% and 12.36% | Total Cell Count [6]: 269 and 193
